Experimental data as given in ChEMBL document CHEMBL4043182, “On the synthesis of quinone-based BODIPY hybrids: New insights on antitumor activity and mechanism of action in cancer cells” (Bioorg Med Chem Lett, 2017).
pIC50: −log10 of the molar value.

Columns and labels:
[1] = tested on: HCT-116; test: Induction of oxidative stress in human HCT116 cells assessed as total GSSG levels at 5 uM after 24 hrs by spectrophotometric analysis (reference value: 1.19 +/- 0.37 microg/mg); assay type: functional
[2] = tested on: HCT-116; test: Induction of oxidative stress in human HCT116 cells assessed as GSH to GSSG ratio at 5 uM treated 24 hrs post NAC addition measured after 24 hrs by spectrophotometric analysis (reference value: 3.09 +/- 0.33 microg/mg); assay type: functional
[3] = tested on: L929; test: Induction of oxidative stress in mouse L929 cells assessed as total GSSG levels at 5 uM after 24 hrs by spectrophotometric analysis (reference value: 1.05 +/- 0.33 microg/mg); assay type: cell-based; conditions: l929, 24 h
[4] = tested on: PC-3; test: Induction of oxidative stress in human PC3 cells assessed as total GSH levels at 5 uM treated 24 hrs post NAC addition measured after 24 hrs by spectrophotometric analysis (reference value: 3.04 +/- 0.51 microg/mg); assay type: functional
Outline: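 Cells were pretreated 24 h with 5 mM NAC, then exposed 24 h to test compound at 5 µM. Controls received 0.1% DMSO. Extracts were prepared by sonication and HClO4 precipitation, then neutralized with KOH. Total glutathione was read by DTNB/glutathione reductase/NADPH rate at 412 nm. GSSG was measured after 4-vinylpyridine (0.1%, 1 h, RT) and GSH derived by difference. Values are normalized to protein, triplicates, three independent runs.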

[5] = tested on: MDA-MB-435; test: Antiproliferative activity against human MDA-MB-435 cells after 72 hrs by MTT assay; assay type: functional, cell-based; conditions: MDA-MB-435, 72 h
Outline: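 MTT reduction: cancer lines plated at 0.7×10^5 to 0.3×10^6 cells/well, V79 and L929 fibroblasts at 0.5×10^5 cells/well. Compounds in DMSO (0.1%) were given for 24 h at 0.04–40.92 µM or 72 h at 0.04–8.19 µM. Fresh medium with 0.5 mg/mL MTT was added for 3 h, then formazan was dissolved in DMSO and read at 595 nm as % of control. IC50 came from nonlinear regression with 95% CI. Doxorubicin (0.001–1.06 µM) was the positive control. Triplicate, ≥3 repeats.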

[6] = Selectivity index, ratio of IC50 for mouse L929 cells to IC50 for human PC3 cells; assay type: functional
Outline: (§1)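 Selectivity index is the ratio of the IC50 in a non-cancer murine line (V79 or L929) to the IC50 in the cancer line. […] MTT was 0.5 mg/mL for 3 h, formazan dissolved in DMSO and read at 595 nm as % of control. IC50s were derived by nonlinear regression; triplicate, at least three repeats.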

[7] = Selective index, ratio of IC50 for chinese hamster V79 cells to IC50 for human PC3 cells; outline: as §1
[8] = tested on: PC-3; test: Induction of oxidative stress in human PC3 cells assessed as total GSH levels at 5 uM after 24 hrs by spectrophotometric analysis (reference value: 3.04 +/- 0.51 microg/mg); assay type: functional

- Activity [3]: 2.27 µg/mg
- pIC50 [5]: 6.09
Structure (SMILES): CC1(C)OC2=C(C(=O)C(=O)c3ccccc32)C1n1cc(CNC2=[N+]3C(=C(c4ccccc4)c4ccc(Cl)n4[B-]3(F)F)C=C2)nn1 (stereo not drawn)
- Activity [1]: 2.01 µg/mg
- Activity [2]: 2.63 µg/mg
- Activity [4]: 3.13 µg/mg
- Ratio IC50 [6]: 2.4
- Ratio IC50 [7]: 1.7
- Activity [8]: 1.35 µg/mg
